# Measurements from different studies.
# Lines come from different studies, so protocols differ.
# CYP3A7: Cytochrome P450 3A7 (CYP3A7, Homo sapiens, UniProt P24462)
# Pancreatic alpha-amylase: Pancreatic alpha-amylase (Homo sapiens, UniProt P04746)
# PDE4C: 3',5'-cyclic-AMP phosphodiesterase 4C (PDE4C, Homo sapiens, UniProt Q08493)
# ALB: Albumin (ALB, Bos taurus, UniProt P02769)
Compound,target,test,setting,quantity,result
CC(C)(C)[C@@H]1NC(=O)O[C@@H]2CCC[C@H]2OC/C=C/C(F)(F)c2nc3ccccc3nc2O[C@@H]2C[C@@H](C(=O)N[C@]3(C(=O)NS(=O)(=O)C4(C)CC4)C[C@H]3C(F)F)N(C2)C1=O,CYP3A7,"enzyme activity, inhibitor, mass spectrometry",5 min,IC50,12.1 µM
O=C(C=Cc1ccccc1)Nc1cc(-c2ccnc(N3CCC(O)CC3)c2)ccn1,"Retinoic acid receptor RXR-alpha (RXRA, Homo sapiens, UniProt P19793)","binding, SPR",,Kd,0.78 µM
CC(C)(C)OC(=O)N[C@H]1CCCCC/C=C\[C@@H]2C[C@@]2(C(=O)NS(=O)(=O)C2CC2)NC(=O)[C@@H]2C[C@@H](OC(=O)N3Cc4cccc(F)c4C3)CN2C1=O,CYP3A7,"enzyme activity, inhibitor, mass spectrometry",5 min,IC50,21.9 µM
OC[C@H]1O[C@@H](Oc2cc3c4c(c2)[C@@H]([C@@H]2c5cc(O)cc6c5[C@@H](c5cc(O)cc(O)c5[C@H]2c2ccc(O)cc2)[C@H](c2ccc(O)cc2)O6)[C@H](c2ccc(O)cc2)c2c(O)cc(O)cc2[C@H]4[C@H](c2ccc(O)cc2)O3)[C@H](O)[C@@H](O)[C@@H]1O,Pancreatic alpha-amylase,"enzyme activity, inhibitor",,IC50,> 100 µM
CN(C)C(=O)c1cc2cnc(Nc3ccc(N4CCNCC4)cn3)nc2n1C1CCCC1,PDE4C,"enzyme activity, inhibitor, TR-FRET",,IC50,4.4 µM
CCN(CC)c1ccc(/C=N/c2ccc(Cl)cc2)c(O)c1,Pancreatic alpha-amylase,"enzyme activity, inhibitor, absorbance",,IC50,63.5 µM
CC(C)C[C@H](NC(=O)[C@H](CC(N)=O)NC(=O)[C@H](Cc1c[nH]c2ccccc12)NC(=O)[C@@H](NC(=O)[C@H](Cc1ccc(O)cc1)NC(=O)[C@H](Cc1ccc(O)cc1)NC(=O)[C@H](CO)NC(=O)[C@H](CCCNC(=N)N)NC(=O)[C@H](Cc1c[nH]cn1)NC(=O)[C@@H](N)Cc1c[nH]c2ccccc12)[C@@H](C)O)C(=O)O,ALB,"binding, SPR",,Kd,3.99 µM
O=C1CCc2ccccc2O1,"Carbonic anhydrase 9 (CA9, Homo sapiens, UniProt Q16790)","enzyme activity, inhibitor, stopped-flow",,Ki,4.1 µM
CCc1c(C)nc(-c2ccc(Cl)s2)nc1Nc1ccc(CC(=O)O)cc1,PDE4C,"enzyme activity, inhibitor, FP",,IC50,~63 µM
CCN(CC)c1ccc(/C=N/c2ccc(F)c(Cl)c2)c(O)c1,Pancreatic alpha-amylase,"enzyme activity, inhibitor, absorbance",,IC50,190 µM
COc1ccc2c(O[C@@H]3C[C@H]4C(=O)N[C@]5(C(=O)NS(=O)(=O)C6CC6)C[C@H]5/C=C\CCCCN(C)C(=O)[C@@H]4C3)cc(-c3nc(C(C)C)cs3)nc2c1C,CYP3A7,"enzyme activity, inhibitor, mass spectrometry",5 min,IC50,16.1 µM
CCN(CC)c1ccc(/C=N/c2ccccc2F)c(O)c1,Pancreatic alpha-amylase,"enzyme activity, inhibitor, absorbance",,IC50,255 µM
Oc1ccc([C@@H]2c3c(O)cc(O)cc3[C@@H]3c4c(cc(O)c5c4[C@@H]2[C@H](c2ccc(O)cc2)[C@H]5c2cc(O)cc4c2[C@@H](c2cc(O)cc(O)c2)[C@H](c2ccc(O)cc2)O4)O[C@H]3c2ccc(O)cc2)cc1,Pancreatic alpha-amylase,"enzyme activity, inhibitor",,IC50,6.1 µM
N=c1c[n+](N2CCOCC2)[n-]o1,"NAD-dependent protein deacylase sirtuin-5, mitochondrial (SIRT5, Homo sapiens, UniProt Q9NXA8)","enzyme activity, inhibitor, HPLC",,IC50,8 µM
C[C@@H](O)[C@H](NC(=O)[C@H](Cc1ccc(O)cc1)NC(=O)[C@H](Cc1ccc(O)cc1)NC(=O)[C@H](CO)NC(=O)[C@H](CCCNC(=N)N)NC(=O)[C@H](Cc1c[nH]cn1)NC(=O)[C@@H](N)Cc1c[nH]c2ccccc12)C(=O)N[C@@H](Cc1c[nH]c2ccccc12)C(=O)N[C@@H](CC(N)=O)C(=O)O,ALB,"binding, SPR",,Kd,6.12 µM
